The list is not random: actives were taken first. Their share in the collection is about 2.5%.
DNMT1 block: blocks human DNA methyltransferase DNMT1; P26358; DNMT1 molecular beacon, Hinp1I cleavage, fluorescence; inhibition (reported as % activation of signal), % at 10 µM; hit rate 0.83% among 360,000; in the data active means inhibition above about 50%
MBD2 DNA inh: inhibitors of human MBD2 binding to methylated oligonucleotide | TR-FRET | hit rate 0.31% among 370,000 | Q9UBB5 | AID 686964 | inhibition, % at 4.4 µM; in the data active means inhibition above about 13%
HCV NS3 hel inh: HCV NS3 helicase inhibition. hit rate 0.56% among 290,000. inhibition, % at 10.9 µM. NS3 helicase DNA unwinding, Cy5 molecular beacon fluorescence;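 active means inhibition above the mean of all tested compounds plus 3 SD, set per campaign, cut at about 35% in these data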
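System: NS3 helicase fragment of HCV / Schedule: 1 h at 25 °C / Control set: DMSO alone as 0% and 110 µM thioflavine S as 100% / Reagent: Cy5/quencher beacon DNA duplex and ATP to start / Technique: Cy5 fluorescence / Replication: singlicate / Evaluation: % inhibition of end-to-start signal ratio versus controls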
Pemphigus Ab inh: blocks pemphigus antibody binding to human desmoglein-3. DSG3-coupled beads, scFv-anti-DSG3-GFP binding, flow cytometry; hits give low values. binding (percent of control), % at 10 µM. hit rate 0.48% among 310,000. AID 588358;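 active means binding more than 3 SD below its plate's average and above zero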;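 further: hits lower antibody fragment binding to DSG3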
SUMO1 PPI mod: modulators of human SUMO1-mediated protein-protein interactions. inhibition, % at 20 µM. P63165. hit rate 0.33% among 360,000. SUMO1 binding to a labelled peptide, TR-FRET, 1 h
UHRF1 binding: UHRF1 methyl-DNA binding inhibition; Q96T88; UHRF1 binding to methylated oligo, TR-FRET; inhibition, % at 4.4 µM; hit rate 0.75% among 370,000; AID 687016; in the data active means inhibition above about 21%;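 further: UHRF1 SRA domain binding a hemimethylated CpG hairpin DNA probe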
Target sequence (Q96T88 whole entry, looked up, the tested form may be a part): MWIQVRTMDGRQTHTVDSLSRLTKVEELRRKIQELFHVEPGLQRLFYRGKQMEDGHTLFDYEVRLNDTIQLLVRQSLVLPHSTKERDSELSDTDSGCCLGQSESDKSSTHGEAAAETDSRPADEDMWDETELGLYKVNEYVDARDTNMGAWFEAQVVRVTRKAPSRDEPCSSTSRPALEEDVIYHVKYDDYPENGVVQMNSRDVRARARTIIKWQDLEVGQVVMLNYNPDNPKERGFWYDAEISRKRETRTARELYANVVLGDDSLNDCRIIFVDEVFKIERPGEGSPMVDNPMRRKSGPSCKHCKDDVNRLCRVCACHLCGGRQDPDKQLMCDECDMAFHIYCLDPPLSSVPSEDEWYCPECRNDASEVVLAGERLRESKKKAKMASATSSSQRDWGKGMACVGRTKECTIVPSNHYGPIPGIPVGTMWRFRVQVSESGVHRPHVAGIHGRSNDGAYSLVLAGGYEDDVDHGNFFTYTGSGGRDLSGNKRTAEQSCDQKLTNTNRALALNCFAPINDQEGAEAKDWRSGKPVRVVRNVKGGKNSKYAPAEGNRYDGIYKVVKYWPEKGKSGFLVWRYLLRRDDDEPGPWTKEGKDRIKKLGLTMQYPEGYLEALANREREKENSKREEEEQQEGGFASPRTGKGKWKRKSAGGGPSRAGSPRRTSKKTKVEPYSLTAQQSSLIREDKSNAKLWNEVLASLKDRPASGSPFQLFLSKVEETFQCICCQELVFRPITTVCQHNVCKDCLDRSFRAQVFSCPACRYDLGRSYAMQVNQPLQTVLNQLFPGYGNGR
NS3 helicase cf: confirmation of Hepatitis C virus NS3 helicase inhibitors. shares compounds with HCV NS3 hel inh. NS3 helicase DNA unwinding, Cy5 molecular beacon fluorescence. inhibition, % at 10.9 µM. hit rate 31% among 1,600;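 active means inhibition above the mean of all tested compounds plus 3 SD, cutoff set per campaign, cut at about 36% in these data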
DNA FID counter: displaces DNA intercalator in HCV helicase counter-screen | shares compounds with HCV NS3 hel inh | inhibition, % at 7.9 µM | AID 1945 | DNA fluorescent intercalator displacement, fluorescence | hit rate 4% among 1,600;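 further: higher means more displacement of ethidium bromide from the DNA hairpin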
DNA FID DR: counter-screen for HCV NS3 helicase inhibitors: DNA intercalator displacement dose response | shares compounds with HCV NS3 hel inh | fluorescent intercalator displacement from DNA, fluorescence | IC50, µM | 120 tested, under 10 active | AID 2172; call rule not given here
Numbers stand for hits; - = inactive; ? = inconclusive; . = no result shown. Unless noted, no stated cut-off is given here; in the data, active means inhibition above about 37%; inactive means the rest.

SMILES | DNMT1 block | MBD2 DNA inh | HCV NS3 hel inh | Pemphigus Ab inh | SUMO1 PPI mod | UHRF1 binding | NS3 helicase cf | DNA FID counter | others
CCCCN(CCCC)c1ccc(C(=O)c2ccccc2C(=O)O)c(O)c1 | - | - | 60 | - | - | - | 76 | -
Cc1nc(SCC(=O)Nn2c(-c3ccccc3)nc3ccccc3c2=O)n[nH]1 | - | - | 47 | - | - | - | - | -
COc1cccc(-c2cccc(-c3nc(C(=O)Nc4ccc(-c5ccccc5)cc4)cc4c3[C@H](CCO)N(S(=O)C(C)(C)C)C4)c2)c1 (stereo partly drawn) | - | . | . | . | - | . | . | .
CNC(=O)C(=O)NCCN1CCN(S(=O)(=O)c2ccc3ccccc3c2)CC1 | - | - | - | - | - | - | . | .
O=C(NCc1ccccc1F)C1CCCN1S(=O)(=O)c1ccc(Cl)cc1 (stereo not drawn) | - | - | - | - | - | - | . | .
COc1cccc(NC(=O)CSc2nnc3ccc(-c4ccncc4)nn23)c1 | - | - | . | ? | - | - | . | .
COc1ccccc1NS(=O)(=O)c1cccc(C(=O)N2CCCC2)c1 | - | - | . | - | - | 43 | . | .
Cc1ccc(NC(=O)N2CCc3ccccc3C2)cc1C | - | - | - | - | - | - | . | .
CCSc1nc2c(c(=O)[nH]1)C(c1cccnc1)C(C(=O)OC)=C(C)N2 (stereo not drawn) | - | - | 39.2 | . | - | - | - | -
COc1cc(/C=C2/C(=O)NN(c3ccc(Cl)c(Cl)c3)C2=O)cc([N+](=O)[O-])c1O | - | - | - | - | - | - | . | .
COc1ccccc1CCNC(=O)CSc1ccc(-c2cccs2)nn1 | - | - | 44.5 | - | - | - | - | -
CCC(C)N(C)C(=O)c1cc2ccccc2c(-c2ccccc2Cl)n1 (stereo not drawn) | - | - | - | 20 | - | - | . | .
CCOC(=O)COc1ccc(S(=O)(=O)NC2CC2)cc1 | - | - | - | - | - | - | . | .
O=C(O)CCCN1C(=O)/C(=C\c2ccco2)SC1=S | 57.7 | - | 39.2 | - | - | 52.5 | - | -
O=C(c1cnn2c(C(F)F)cc(C3CC3)nc12)N1CCCC1 | - | - | - | - | - | - | . | .
CC(=C\c1ccccc1)/C=C1/SC(=S)N(CCCC(=O)O)C1=O | - | - | 59.3 | - | - | - | 60.7 | -
O=C(O)c1cc(/C=C/C(=O)c2cc(F)ccc2O)c2c(c1)COCO2 | - | - | 49.1 | - | - | - | 52.1 | -
COCCN(C(=O)CNC(=O)c1ccco1)C(C(=O)NC1CCCC1)c1ccc(OC)cc1 (stereo not drawn) | - | - | 44 | - | - | - | - | -
O=C(O)c1cccc(S(=O)(=O)N2CCCC(c3nc4c(nnn4Cc4ccccc4Cl)c(=O)[nH]3)C2)c1 (stereo not drawn) | - | - | - | - | - | - | . | .
COc1ccc(-c2ccc(CCC(=O)O)n2Cc2ccco2)cc1 | - | - | - | - | - | - | . | .
CN(C)S(=O)(=O)c1ccc(SCC(=O)N2CC(=O)Nc3ccccc32)nc1 | - | - | . | - | - | - | . | .
COc1ccc(OC)c(/C=N/NC(=O)c2ccc(N(C)S(=O)(=O)c3ccccc3)cc2)c1 | - | - | - | - | - | - | . | .
Cc1ccc(NC(=O)c2cc(NC(=O)c3ccccc3C(=O)O)ccc2N2CCCCC2)cc1 | - | - | 46 | - | - | - | 75 | -
Cc1c(Cl)cccc1NS(=O)(=O)c1ccc2c(c1)C1C=CCC1C(c1ccc(C(=O)O)cc1)N2 (stereo not drawn) | 87 | . | 39 | - | 50 | . | 55 | 43
CCOC(=O)c1[nH]c2c(c1-c1ccccc1)C(=O)CC(c1ccc(OC)c(OC)c1)C2 (stereo not drawn) | - | - | - | - | - | - | . | .
SMILES | DNMT1 block | MBD2 DNA inh | HCV NS3 hel inh | Pemphigus Ab inh | SUMO1 PPI mod | UHRF1 binding | NS3 helicase cf | DNA FID counter | others
Cc1ccc(S(=O)(=O)/N=C2\C(=O)c3ccccc3C([O-])=C2n2cc[n+](CCC(C)C)c2)cc1 | - | . | - | - | - | . | . | .
O=C(O)CC(c1cccc2ccccc12)n1cccc1 (stereo not drawn) | - | - | 67 | . | - | - | - | -
O=C(NNc1ccccc1C(F)(F)F)c1cccs1 | - | - | - | . | - | - | . | .
Cc1cc(C)c2ccc3c(C)c(C)nc3c2[nH]1 | - | - | - | - | - | - | . | .
Cc1ccc(/C=C/C(=O)c2ccccc(=O)c2O)c(C)c1 | - | - | 37.5 | - | - | - | 77.1 | - | DNA FID DR=-
Cc1ccc(C)c(NC(=O)c2cc(C)nc3ccccc23)c1 | - | - | 55 | - | - | - | - | -
CCOC(=O)C1=C(O)/C(=C\c2cccs2)N=C1C | - | - | - | - | - | - | . | .
CC(=O)c1sc2ccccc2c1OC(=O)c1ccco1 | - | - | 45.3 | - | - | - | - | -
COc1nc(-c2ccccc2)ncc1S(=O)(=O)c1ccccc1 | - | - | - | - | - | - | . | .
CC(C)C(=O)Nc1c(-c2cccc(Cl)c2)c(=O)c2ccccc2n1C | - | - | - | - | - | - | . | .
CCc1cccc(OCC(=O)Nc2ccc(S(=O)(=O)Nc3ccccn3)cc2)c1 | - | - | - | - | - | 79.0 | . | .
O=C(CN1CCC(C(=O)O)CC1)Nc1ccccc1Oc1ccccc1 | - | - | 37 | - | - | - | - | -
O=C(CSc1nc2ccccc2n1Cc1ccccc1)N/N=C/c1ccccc1C(=O)O | - | - | - | - | - | - | . | .
CC/C(C)=C1/NC(=O)NC1=O | - | - | . | - | - | - | . | .
O=C(OCCCCN1C(=O)c2ccccc2C1=O)c1ccc(Br)o1 | - | - | - | . | - | - | . | .
Cc1c(N=C2N=C(NC(=O)NC(C)(C)C)c3ccccc32)c(=O)n(-c2ccccc2)n1C | - | - | 57.7 | - | - | - | - | -
CCc1ccc(OCC(=O)NNC(=O)CSc2ncnc3sc(C)c(C)c23)cc1 | - | - | - | - | - | - | . | .
COc1nc(-c2ccc(C)cc2)ccc1-c1noc(-c2ccco2)n1 | - | - | 40.3 | - | - | - | - | -
CC1=CC(c2ccccc2)n2nnnc2N1 (stereo not drawn) | - | - | - | - | - | 35 | . | .
COc1ccc(CCn2c(NN=C(C)C)nc3c2c(=O)[nH]c(=O)n3C)cc1 | - | - | - | - | - | - | . | .
CSc1ccc(CN2CCC(Oc3cccc(C(=O)N4CCCC4)c3)CC2)cc1 | - | - | - | . | - | - | . | .
CCC(Cc1ccccc1)NC(=O)C1CC1 (stereo not drawn) | - | - | 41 | - | - | - | - | -
CCN(CC)C(=O)N1CCN(C(=O)N2CCOCC2)CC1 | - | - | - | . | - | - | . | .
Oc1ccc(/C=N/Nc2ccnc3cc(Cl)ccc23)cc1O | - | - | - | - | 55 | - | . | .

Screens: PubChem, several laboratories
